Reference: ChEMBL document CHEMBL3108709, “Diversity-oriented synthesis yields a new drug lead for treatment of chagas disease” (ACS Med Chem Lett, 2014)
Converted amounts (≈) assume the structure as drawn. Blank lines part the entries; values can stand above or below the compound they belong to. The source made the active and inactive calls. No cut-off for these calls is given here.

Tests used:
[1] = test system: Trypanosoma cruzi; test: Trypanocidal activity against Trypanosoma cruzi CA-I/72 infected in BESM cells assessed as parasite re-emergence at 40 nM treated for 29 days measured after 36 days; assay type: functional, organism-based
Outline: (§1)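 T. cruzi-infected bovine embryo skeletal muscle (BESM) cells treated with varying compound concentrations for 20 or 29 days, compound refreshed every other day, then followed up to 36 days post-treatment. Trypomastigote emergence into medium checked visually daily through treatment and post-treatment phases; no re-emergence taken as trypanocidal, delayed emergence as trypanostatic.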

[2] = test system: Trypanosoma cruzi; test: Trypanocidal activity against Trypanosoma cruzi CA-I/72 infected in BESM cells assessed as parasite re-emergence at 740 nM treated for 20 days measured after 37 days; assay type: functional, organism-based; outline: as §1
[3] = Solubility of the compound in phosphate buffer saline; assay type: physicochemical
[4] = test system: Trypanosoma cruzi; test: Trypanocidal activity against Trypanosoma cruzi CA-I/72 infected in BESM cells assessed as parasite re-emergence at 740 nM measured over 20 days of drug treatment; assay type: functional, organism-based; outline: as §1
[5] = test system: Trypanosoma cruzi; test: Trypanocidal activity against Trypanosoma cruzi CA-I/72 infected in BESM cells assessed as parasite re-emergence at 250 nM treated for 20 days measured after 4 days; assay type: functional, organism-based; outline: as §1
[6] = test system: Trypanosoma cruzi; test: Trypanocidal activity against Trypanosoma cruzi CA-I/72 infected in BESM cells assessed as parasite re-emergence at 40 nM measured over 29 days of drug treatment; assay type: functional, organism-based; outline: as §1
[7] = test system: Trypanosoma cruzi; test: Antitrypanosomal activity against Trypanosoma cruzi Tulahuen infected in mouse NIH/3T3 cells assessed as multimode parasite growth inhibition after 4 days by beta-galactosidase reporter gene assay; assay type: functional, organism-based; conditions: NIH3T3, 96 h
Outline: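 Recombinant Tulahuen T. cruzi stably expressing a beta-galactosidase reporter, cocultured with mouse NIH/3T3 fibroblast host cells. Compounds added to host cells before infection with parasites; growth inhibition read by reporter; IC50 in nM.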

[8] = test system: Trypanosoma cruzi; test: Antitrypanosomal activity against amastigote stage of Trypanosoma cruzi Tulahuen infected in rat L6 cells assessed as parasite growth inhibition after 96 hrs by beta-galactosidase reporter gene assay; assay type: functional, organism-based; conditions: L6, 96 h
[9] = Plasma protein binding in human; assay type: ADME, cell-free; conditions: read-out: PPB (converted)
[10] = test system: Trypanosoma cruzi; test: Trypanocidal activity against Trypanosoma cruzi CA-I/72 infected in BESM cells assessed as parasite re-emergence at 250 nM measured over 20 days of drug treatment; assay type: functional, organism-based; outline: as §1
[11] = Metabolic stability in mouse microsomes assessed as compound remaining at 1 uM after 1 hr; assay type: ADME, Microsome; conditions: read-out: Stability
Outline: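 Mouse liver microsomes incubated 1 h with compound at 1 μM; result expressed as percent of compound remaining.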

[12] = test system: Plasma; test: Metabolic stability in human plasma; assay type: ADME, cell-free
[13] = test system: Trypanosoma cruzi; test: Trypanocidal activity against Trypanosoma cruzi CA-I/72 infected in BESM cells assessed as parasite re-emergence at 370 nM measured over 29 days of drug treatment; assay type: functional, organism-based; outline: as §1
[14] = test system: Trypanosoma cruzi; test: Trypanocidal activity against Trypanosoma cruzi CA-I/72 infected in BESM cells assessed as parasite re-emergence at 370 nM treated for 29 days measured after 36 days; assay type: functional, organism-based; outline: as §1
[15] = Fraction unbound in human plasma; assay type: ADME, cell-free
[16] = test system: Trypanosoma cruzi; test: Trypanocidal activity against Trypanosoma cruzi CA-I/72 infected in BESM cells assessed as parasite re-emergence at 6.6 uM measured over 20 days of drug treatment; assay type: functional, organism-based; outline: as §1
[17] = test system: Trypanosoma cruzi; test: Trypanocidal activity against Trypanosoma cruzi CA-I/72 infected in BESM cells assessed as parasite re-emergence at 6.6 uM treated for 20 days measured after 37 days; assay type: functional, organism-based; outline: as §1

- solubility [3]: 1 µM (≈ 0.595 µg/mL)
- IC50 [7]: 1 nM
- IC50 [8]: 16 nM
- fraction unbound [9]: 0.01
- remaining at 1 h, 1 µM [11]: 77%
SMILES: C[C@H]1CN([C@@H](C)CO)C(=O)c2cccc(NC(=O)c3ccncc3)c2O[C@@H]1CN(C)Cc1ccc(Oc2ccccc2)cc1
- Activity [1]: Active
- Activity [2]: Active
- Activity [4]: Active
- Activity [5]: inactive
- Activity [6]: Active
- Activity [10]: inactive

- IC50 [7]: 1 nM
SMILES: Cc1cccc(CN(C)C[C@H]2Oc3c(NC(=O)c4ccncc4)cccc3C(=O)N([C@@H](C)CO)C[C@@H]2C)c1

- IC50 [7]: < 1 nM
SMILES: CC(C)N1C[C@H](C)[C@@H](CN(C)Cc2ccccc2)Oc2c(NC(=O)c3ccncc3)cccc2C1=O

- IC50 [7]: 34 nM
SMILES: C[C@H]1CN([C@@H](C)CO)C(=O)c2cccc(NC(=O)c3ccncc3)c2O[C@@H]1CN(C)Cc1ccccc1C(F)(F)F

- IC50 [7]: 1 nM
- IC50 [8]: 288 nM
SMILES: CC(C)N1C[C@H](C)[C@@H](CN(C)Cc2ccc(Oc3ccccc3)cc2)Oc2c(NC(=O)c3ccncc3)cccc2C1=O

- IC50 [7]: 56 nM
SMILES: Cc1ccccc1CN(C)C[C@H]1Oc2c(NC(=O)c3ccncc3)cccc2C(=O)N([C@@H](C)CO)C[C@@H]1C

- IC50 [7]: 1 nM
SMILES: C[C@H]1CN([C@@H](C)CO)C(=O)c2cccc(NC(=O)c3ccncc3)c2O[C@@H]1CN(C)Cc1ccc(Cl)cc1

- IC50 [7]: 13 nM
- IC50 [8]: 422 nM
SMILES: C[C@H]1CN([C@@H](C)CO)C(=O)c2cccc(NC(=O)c3ccncc3)c2O[C@@H]1CN(C)Cc1ccc(C(F)(F)F)cc1

- IC50 [7]: 344 nM
SMILES: CC(C)N1C[C@H](C)[C@@H](CN(C)Cc2ccc(Oc3ccccc3)cc2)Oc2c(NC(=O)c3ccccn3)cccc2C1=O

- IC50 [7]: 1000 nM
SMILES: CC(C)N1C[C@H](C)[C@@H](CN(C)Cc2ccc(Oc3ccccc3)cc2)Oc2c(NC(=O)C3CCNCC3)cccc2C1=O

- solubility [3]: 64 µM (≈ 36.6 µg/mL)
- IC50 [7]: < 1 nM
- IC50 [8]: 83 nM
SMILES: C[C@H]1CN([C@@H](C)CO)C(=O)c2cccc(NC(=O)c3ccncc3)c2O[C@@H]1CN(C)Cc1ccc(Cl)c(Cl)c1

- IC50 [7]: 14 nM
SMILES: Cc1ccc(CN(C)C[C@H]2Oc3c(NC(=O)c4ccncc4)cccc3C(=O)N([C@@H](C)CO)C[C@@H]2C)cc1

- solubility [3]: 100 µM (≈ 50.4 µg/mL)
- IC50 [7]: > 32000 nM
SMILES: C[C@H]1CN([C@@H](C)CO)C(=O)c2cccc(NC(=O)c3ccncc3)c2O[C@@H]1CN(C)Cc1ccncc1

- Stability [12]: Unstable
- solubility [3]: 98 µM (≈ 58.3 µg/mL)
- IC50 [7]: 16 nM
- IC50 [8]: 75 nM
- remaining at 1 h, 1 µM [11]: < 1%
SMILES: C[C@H](CO)N1C[C@H](C)[C@H](CN(C)Cc2ccc(Oc3ccccc3)cc2)Oc2c(NC(=O)c3ccncc3)cccc2C1=O
- Activity [13]: Active
- Activity [14]: Active

- IC50 [7]: 500 nM
SMILES: CC(C)N1C[C@H](C)[C@@H](CN(C)Cc2ccc(Oc3ccccc3)cc2)Oc2c(NC(=O)c3ccccc3)cccc2C1=O

- solubility [3]: 86 µM (≈ 51.1 µg/mL)
- fraction unbound [15]: 0.05
- IC50 [7]: 260 nM
- IC50 [8]: 1200 nM
- fraction unbound [9]: 0.05
- remaining at 1 h, 1 µM [11]: < 1%
SMILES: C[C@@H]1CN([C@H](C)CO)C(=O)c2cccc(NC(=O)c3ccncc3)c2O[C@@H]1CN(C)Cc1ccc(Oc2ccccc2)cc1

- IC50 [7]: 1 nM
SMILES: C[C@H]1CN([C@@H](C)CO)C(=O)c2cccc(NC(=O)c3ccncc3)c2O[C@@H]1CN(C)Cc1cccc(C(F)(F)F)c1

- solubility [3]: 100 µM (≈ 50.3 µg/mL)
- IC50 [7]: 12 nM
SMILES: C[C@H]1CN([C@@H](C)CO)C(=O)c2cccc(NC(=O)c3ccncc3)c2O[C@@H]1CN(C)Cc1ccccc1

- solubility [3]: 93 µM (≈ 55.3 µg/mL)
- fraction unbound [15]: 0.05
- IC50 [7]: 23 nM
- IC50 [8]: 59 nM
- fraction unbound [9]: 0.05
- remaining at 1 h, 1 µM [11]: < 1%
SMILES: C[C@H]1CN([C@@H](C)CO)C(=O)c2cccc(NC(=O)c3ccncc3)c2O[C@H]1CN(C)Cc1ccc(Oc2ccccc2)cc1
- Activity [1]: Active
- Activity [6]: Active

- IC50 [7]: 127 nM
SMILES: COc1ccc(CN(C)C[C@H]2Oc3c(NC(=O)c4ccncc4)cccc3C(=O)N([C@@H](C)CO)C[C@@H]2C)cc1

- IC50 [7]: 10 nM
SMILES: C[C@H]1CN([C@@H](C)CO)C(=O)c2cccc(NC(=O)c3ccncc3)c2O[C@@H]1CN(C)Cc1ccc(-c2ccccc2)cc1

- IC50 [7]: 1 nM
- IC50 [8]: 61 nM
SMILES: CC(C)N1C[C@H](C)[C@@H](CN(C)Cc2ccc(Cl)cc2)Oc2c(NC(=O)c3ccncc3)cccc2C1=O

- IC50 [7]: 15 nM
SMILES: C[C@H]1CN([C@@H](C)CO)C(=O)c2cccc(NC(=O)c3ccncc3)c2O[C@@H]1CN(C)Cc1cccc(Cl)c1

- IC50 [7]: 2 nM
SMILES: CC(C)N1C[C@H](C)[C@@H](CN(C)Cc2cccc(Cl)c2)Oc2c(NC(=O)c3ccncc3)cccc2C1=O

- solubility [3]: 2 µM (≈ 1.19 µg/mL)
- IC50 [7]: 2 nM
- IC50 [8]: 31 nM
- fraction unbound [9]: 0.01
- remaining at 1 h, 1 µM [11]: 70%
SMILES: C[C@H](CO)N1C[C@H](C)[C@@H](CN(C)Cc2ccc(Oc3ccccc3)cc2)Oc2c(NC(=O)c3ccncc3)cccc2C1=O

- IC50 [7]: 1 nM
SMILES: C[C@H]1CN([C@@H](C)CO)C(=O)c2cccc(NC(=O)c3ccncc3)c2O[C@@H]1CN(C)Cc1ccc(Cl)c(F)c1

- IC50 [7]: 27 nM
SMILES: C[C@H]1CN([C@@H](C)CO)C(=O)c2cccc(NC(=O)c3ccncc3)c2O[C@@H]1CN(C)Cc1ccc(Cl)cc1Cl

SMILES: O=C(Cn1ccnc1[N+](=O)[O-])NCc1ccccc1
- Activity [16]: Active
- Activity [17]: Active

- IC50 [7]: 10 nM
SMILES: C[C@H]1CN([C@@H](C)CO)C(=O)c2cccc(NC(=O)c3ccncc3)c2O[C@@H]1CN(C)Cc1cc(Cl)cc(Cl)c1

- IC50 [7]: 50 nM
SMILES: C[C@H]1CN([C@@H](C)CO)C(=O)c2cccc(NC(=O)c3ccncc3)c2O[C@@H]1CN(C)Cc1ccc(F)c(F)c1

- IC50 [7]: 165 nM
SMILES: C[C@H]1CN([C@@H](C)CO)C(=O)c2cccc(NC(=O)c3ccncc3)c2O[C@@H]1CN(C)Cc1ccccc1Cl

- IC50 [7]: 57 nM
SMILES: COc1cccc(CN(C)C[C@H]2Oc3c(NC(=O)c4ccncc4)cccc3C(=O)N([C@@H](C)CO)C[C@@H]2C)c1

- IC50 [7]: 78 nM
SMILES: COc1ccccc1CN(C)C[C@H]1Oc2c(NC(=O)c3ccncc3)cccc2C(=O)N([C@@H](C)CO)C[C@@H]1C

- IC50 [7]: 45 nM
SMILES: CC(C)N1C[C@H](C)[C@@H](CN(C)Cc2ccccc2Cl)Oc2c(NC(=O)c3ccncc3)cccc2C1=O

- IC50 [7]: 1200 nM
SMILES: CC(C)N1C[C@H](C)[C@@H](CN(C)Cc2ccc(Oc3ccccc3)cc2)Oc2c(NC(=O)C3CCN(C)CC3)cccc2C1=O

- solubility [3]: 87 µM (≈ 51.7 µg/mL)
- fraction unbound [15]: 0.05
- IC50 [7]: 450 nM
- IC50 [8]: 670 nM
- fraction unbound [9]: 0.05
- remaining at 1 h, 1 µM [11]: < 1%
SMILES: C[C@@H]1CN([C@@H](C)CO)C(=O)c2cccc(NC(=O)c3ccncc3)c2O[C@@H]1CN(C)Cc1ccc(Oc2ccccc2)cc1

- solubility [3]: 1 µM (≈ 0.595 µg/mL)
- IC50 [7]: 5 nM
- IC50 [8]: 22 nM
- fraction unbound [9]: 0.01
- remaining at 1 h, 1 µM [11]: 1%
SMILES: C[C@@H]1CN([C@H](C)CO)C(=O)c2cccc(NC(=O)c3ccncc3)c2O[C@H]1CN(C)Cc1ccc(Oc2ccccc2)cc1
- Activity [1]: Active
- Activity [6]: Active

- IC50 [7]: 45 nM
SMILES: CC(C)N1C[C@H](C)[C@@H](CN(C)Cc2ccc(Oc3ccccc3)cc2)Oc2c(NC(=O)c3cccnc3)cccc2C1=O

- IC50 [7]: 25 nM
SMILES: C[C@H]1CN([C@@H](C)CO)C(=O)c2cccc(NC(=O)c3ccncc3)c2O[C@@H]1CN(C)Cc1cccc(Cl)c1Cl

- solubility [3]: 1 µM (≈ 0.595 µg/mL)
- IC50 [7]: 1 nM
- IC50 [8]: 24 nM
- fraction unbound [9]: 0.01
- remaining at 1 h, 1 µM [11]: 2%
SMILES: C[C@@H]1CN([C@@H](C)CO)C(=O)c2cccc(NC(=O)c3ccncc3)c2O[C@H]1CN(C)Cc1ccc(Oc2ccccc2)cc1
- Activity [1]: Active
- Activity [6]: Active

- IC50 [7]: 57 nM
SMILES: C[C@H]1CN([C@@H](C)CO)C(=O)c2cccc(NC(=O)c3ccncc3)c2O[C@@H]1CN(C)Cc1cc(Cl)ccc1Cl

- IC50 [7]: 445 nM
SMILES: C[C@H]1CN([C@@H](C)CO)C(=O)c2cccc(NC(=O)c3ccncc3)c2O[C@@H]1CN(C)Cc1c(Cl)cccc1Cl
